Experimental findings from ChEMBL document CHEMBL1133691 (J Med Chem, 2000) are described below.

As a reminder, the Tmax is the time from dosing to the highest level. What is called AUC is concentration integrated over time. Read a high AUC as more exposure. The Cmax is the maximum level reached in the sampled fluid or tissue. By bioavailability is commonly meant dose-corrected exposure relative to a reference, in per cent. Lower therefore signals poor availability. The clearance is the volume of plasma or blood freed of the substance per unit of time. High values mean efficient removal, low ones inefficient removal. The half-life is the time in which the quantity being followed falls by half. By IC50 is commonly meant the concentration that inhibits the measured activity by half.

Data set [1] is described as follows: time required to reach maximum concentration (Cmax) after oral administration in rat. In kind it is ADME, organism-based. The conditions noted are these: in vivo.
The test system of data set [2] is Rattus norvegicus. Briefly: Area under curve in male SD rats was observed after oral administration in rat. The format is ADME, organism-based. The conditions noted are these: in vivo.
For data set [3], the system named is Rattus norvegicus. Briefly: Area under curve in male SD rats was observed after intravenous administration in rat. In kind it is ADME, organism-based. To be noted: in vivo. In short, it runs like this:
(§1)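 Male SD rats (233-264 g), 3 per group, given a 1 μmol/kg intravenous bolus into a tail vein in DMA:PEG400:citrate buffer (40:40:20), formulated at 2 μmol/mL. No anaesthesia. Tail-vein blood was sampled at 2, 10, 30, 60, 120, 240 and 360 min. Plasma was ethanol-precipitated and analysed by LC-MS/MS against spiked-plasma standard curves. Values are mean ± SD.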

Data set [4] relates to Rattus norvegicus. As to the kind of experiment: mean peak plasma concentration was observed after intravenous administration in rat. The format is ADME, organism-based. Further details: route intravenous. The conditions noted are these: in vivo. In short, it runs like this:
as §1

Data set [5] can be described thus: Oral bioavailability. In kind it is ADME, organism-based. To be noted: rat, in vivo.
Data set [6] can be described thus: volume of distribution at steady state was observed after intravenous administration in rat. The format is ADME, organism-based. To be noted: in vivo, read-out: Vss. In short, it runs like this:
as §1

The nature of data set [7]: plasma clearance was observed after intravenous administration in rat. In kind it is ADME, organism-based. The procedure, abridged: as §1
Data set [8] is described as follows: plasma half life was observed after intravenous administration in rat. In kind it is ADME, organism-based. In short, it runs like this:
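Male SD rats (233-264 g), three per route; 1 μmol/kg given as a tail-vein bolus in DMA:PEG400:citrate buffer (40:40:20) vehicle at 2 μmol/mL, no anaesthesia. Tail-vein blood sampled at 2, 10, 30, 60, 120, 240 and 360 min; plasma ethanol-precipitated and analysed by LC-MS/MS against spiked-plasma standard curves. Values are means ± SD, n = 3.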

The test system of data set [9] is Rattus norvegicus. As to the kind of experiment: mean peak plasma concentration was observed after oral administration in rat. In kind it is ADME, organism-based. On the set-up: route oral. To be noted: in vivo.
Data set [10] concerns the target T1, Dihydrofolate reductase (Rattus norvegicus, UniProt Q920D2).
T1 sequence (Q920D2 whole entry): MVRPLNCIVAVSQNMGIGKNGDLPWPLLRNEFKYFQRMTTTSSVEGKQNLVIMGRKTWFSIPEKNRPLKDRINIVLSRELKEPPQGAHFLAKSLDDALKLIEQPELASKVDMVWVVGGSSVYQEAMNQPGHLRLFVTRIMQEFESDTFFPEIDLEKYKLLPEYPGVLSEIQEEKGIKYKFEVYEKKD
As to the kind of experiment: Ability to inhibit recombinant rat liver dihydrofolate reductase.

A short description of data set [11]: Time required to reach maximum concentration (Cmax) after oral administration in rat. The format is ADME, organism-based. To be noted: in vivo.
The nature of data set [12]: Plasma half life was observed after intravenous administration in rat. The format is ADME, organism-based. In short, it runs like this:
as §1

Data set [13] is described as follows: Volume of distribution at steady state was observed after intravenous administration in rat. The conditions noted are these: in vivo, read-out: Vss. In kind it is ADME, organism-based. The procedure, abridged:
as §1

In data set [14] the target is T2, Dihydrofolate reductase (Homo sapiens, UniProt P00374).
T2 sequence (P00374 whole entry): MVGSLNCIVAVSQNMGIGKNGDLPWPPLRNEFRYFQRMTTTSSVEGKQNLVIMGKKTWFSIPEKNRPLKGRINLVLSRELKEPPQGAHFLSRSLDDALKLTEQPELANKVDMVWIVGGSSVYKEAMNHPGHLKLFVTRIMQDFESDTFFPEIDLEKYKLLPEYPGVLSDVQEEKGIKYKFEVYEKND
As to the kind of experiment: Ability to inhibit recombinant human dihydrofolate reductase.

Data set [15] is described as follows: Plasma clearance was observed after intravenous administration in rat. In kind it is ADME, organism-based. In short, it runs like this:
as §1

Data set [16] concerns Rattus norvegicus. Briefly: Mean peak plasma concentration was observed after intravenous administration in rat. To be noted: in vivo. The format is ADME, organism-based. Further details: route intravenous. The procedure, abridged: as §1
The subject of data set [17] is Rattus norvegicus. Briefly: Mean peak plasma concentration was observed after oral administration in rat. In kind it is ADME, organism-based. Further details: route oral. To be noted: in vivo.

Regarding `CN(Cc1cnc2nc(N)nc(N)c2n1)c1ccc(C(=O)N[C@@H](CCC(=O)O)C(=O)O)cc1` [METHOTREXATE], the Tmax in data set [1] came out at 40.2 min. For the same compound, the AUC with Rattus norvegicus [2] was determined as 0.838 µM·h. The compound further returned an AUC inf in the data set with Rattus norvegicus [3] of 1.56 µM·h. The Cmax in the data set with Rattus norvegicus [4] was determined as 8.26 µM; in the data set with Rattus norvegicus [9], 0.266 µM. The bioavailability in [5] was 5.8%. Further, in [6], the Vd amounted to 0.36 L/kg. Also, in [7], the clearance turned out to be 11 mL/min/kg. This compound also had a half-life in data set [8] of 54 min.
On to `Nc1nc(N)c2nc(COC(=O)c3ccc(C(=O)N[C@@H](CCC(=O)O)C(=O)O)cc3)cnc2n1`, for which, on Dihydrofolate reductase [10], the IC50 stood at 120 nM.
Take `Nc1nc(N)c2cc(COC(=O)c3ccc(C(=O)N[C@@H](CCC(=O)O)C(=O)O)cc3)ccc2n1`: the Tmax in data set [11] was determined as 40.2 min. This compound showed an AUC in the data set on Rattus norvegicus [2] of 0.384 µM·h. In data set [12], the half-life is 60 min. In the data set on Rattus norvegicus [3], this compound returned an AUC inf of 1.23 µM·h. In addition, in [5], the bioavailability stood at 3.4%. Also, the Vd in data set [13] worked out at 0.42 L/kg. In addition, the IC50 on Dihydrofolate reductase [14] is 125 nM; on Dihydrofolate reductase [10], 19.3 nM. The compound further yielded a clearance in [15] of 15 mL/min/kg. The peak concentration (Cmax) came to 9.17 µM in the data set on Rattus norvegicus [16] and 0.144 µM with Rattus norvegicus [17].
